Test results published in ChEMBL document CHEMBL1287754, “28-nor-oleanane-type triterpene saponins from Camellia japonica and their inhibitory activity on LPS-induced NO production in macrophage RAW264.7 cells” (Bioorg Med Chem Lett, 2010).

How the values were obtained:
RAW264.7 [1] = assay: Cytotoxicity against LPS-stimulated mouse RAW264.7 cells assessed as cell viability at 50 uM after 24 hrs by MTT assay; assay type: cell-based; details: raw264.7, 24 h
RAW264.7 [2] = assay: Cytotoxicity against mouse RAW264.7 cells assessed as cell viability at 50 uM after 24 hrs by MTT assay; assay type: cell-based; details: raw264.7, 24 h
RAW264.7 [3] = assay: Antiinflammatory activity in mouse RAW264.7 cells assessed as inhibition of LPS-induced nitric oxide production after 24 hrs by Griess reaction; assay type: functional, cell-based; details: RAW264.7, 24 h
In short: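 LPS-stimulated RAW264.7 macrophages; nitrite, the stable NO metabolite, quantified by Griess reaction in harvested culture medium. IC50 is the molar concentration giving 50% inhibition of NO production relative to vehicle control.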

| SMILES | Activity (RAW264.7 [1]) | Activity (RAW264.7 [2]) | IC50 (RAW264.7 [3]) [µM] |
| --- | --- | --- | --- |
| CC(=O)O[C@H]1[C@@H](O)[C@H](O)[C@@H](O[C@H]2[C@H](O[C@H]3CC[C@@]4(C)C(CC[C@]5(C)[C@@H]4CC=C4[C@@H]6CC(C)(C)CC[C@]6(O)C(=O)C[C@]45C)C3(C)C)O[C@H](C(=O)O)[C@@H](O)[C@@H]2O[C@@H]2O[C@H](CO)[C@H](O)[C@H](O)[C@H]2O[C@@H]2OC[C@@H](O)[C@H](O)[C@H]2O)O[C@H]1CO (some centres undefined) [CAMELLIOSIDE F] | Non-toxic | Non-toxic | 11.5 |
| COC(=O)[C@H]1O[C@@H](O[C@H]2CC[C@@]3(C)C(CC[C@]4(C)[C@@H]3CC=C3C5=C(CCC(C)(C)C5)C(=O)C[C@]34C)C2(C)C)[C@H](O[C@H]2O[C@@H](CO)[C@@H](O)[C@@H](O)[C@@H]2O)[C@@H](O[C@@H]2O[C@H](CO)[C@H](O)[C@H](O)[C@H]2O[C@@H]2OC[C@@H](O)[C@H](O)[C@H]2O)[C@@H]1O (some centres undefined) [CAMELLIOSIDE H] | Non-toxic | Non-toxic | 15.9 |
| CC(=O)O[C@H]1[C@@H](O)[C@H](O)[C@@H](O[C@H]2[C@H](O[C@H]3CC[C@@]4(C)C(CC[C@]5(C)[C@@H]4CC=C4[C@@H]6CC(C)(C)CC[C@]6(O)C(=O)C[C@]45C)C3(C)C)O[C@H](C(=O)O)[C@@H](O)[C@@H]2O[C@@H]2O[C@H](CO)[C@H](O)[C@H](O)[C@H]2O[C@@H]2O[C@H](CO)[C@@H](O)[C@H](O)[C@H]2O)O[C@H]1CO (some centres undefined) [CAMELLIOSIDE] | Non-toxic | Non-toxic | 4.96 |
| CC1(C)CC[C@]2(O)C(=O)C[C@]3(C)C(=CC[C@@H]4[C@@]5(C)CC[C@H](O[C@@H]6O[C@H](C(=O)O)[C@@H](O)[C@H](O[C@@H]7O[C@H](CO)[C@H](O)[C@H](O)[C@H]7O[C@@H]7O[C@H](CO)[C@@H](O)[C@H](O)[C@H]7O)[C@H]6O[C@H]6O[C@@H](CO)[C@@H](O)[C@@H](O)[C@@H]6O)C(C)(C)C5CC[C@]43C)[C@@H]2C1 (some centres undefined) [CAMELLIOSIDE A] | Non-toxic | Non-toxic | 9.59 |
| COC(=O)[C@H]1O[C@@H](O[C@H]2CC[C@@]3(C)C(CC[C@]4(C)[C@@H]3CC=C3[C@@H]5CC(C)(C)CC[C@]5(O)C(=O)C[C@]34C)C2(C)C)[C@H](O[C@H]2O[C@@H](CO)[C@@H](O)[C@@H](O)[C@@H]2O)[C@@H](O[C@@H]2O[C@H](CO)[C@H](O)[C@H](O)[C@H]2O[C@@H]2OC[C@@H](O)[C@H](O)[C@H]2O)[C@@H]1O (some centres undefined) [CAMELLIOSIDE G] | Non-toxic | Non-toxic | 5.16 |
| CC1(C)CC[C@]2(O)C(=O)C[C@]3(C)C(=CC[C@@H]4[C@@]5(C)CC[C@H](O[C@@H]6O[C@H](C(=O)O)[C@@H](O)[C@H](O[C@@H]7O[C@H](CO)[C@H](O)[C@H](O)[C@H]7O[C@@H]7OC[C@@H](O)[C@H](O)[C@H]7O)[C@H]6O[C@H]6O[C@@H](CO)[C@@H](O)[C@@H](O)[C@@H]6O)C(C)(C)C5CC[C@]43C)[C@@H]2C1 (some centres undefined) [CAMELLIOSIDE E] | Non-toxic | Non-toxic | 18.2 |
| CC1CCN=C(N)S1 (centres undefined) | – | – | 0.022 |
